{
  "source": "ChEMBL document CHEMBL3526049",
  "about": "(Drug Metab Dispos, 2012)",
  "key": {"[1]": {"assay": "Half life in wild-type Wistar rat at 20 mg/kg, po by LC-MS/MS analysis", "format": "ADME, organism-based", "set-up": "dose 20 mg/kg, route oral", "settings": "in vivo", "in_short": "(§1)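 Male Wistar wild-type rats and Mrp2-deficient TR⁻ rats with femoral artery and vein cannulas. Sulfasalazine given as an iv bolus (5 mg/kg, water at pH 9–10) and by oral gavage, each followed by arterial plasma sampling over 24 h. Sulfasalazine and sulfapyridine measured by LC-MS/MS; noncompartmental parameters; mean ± S.D., n = 3.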"}, "[2]": {"test_system": "Rattus norvegicus", "assay": "Cmax in MDR1A knockout Sprague-Dawley rat treated with sulfasalazine at 20 mg/kg, po by LC-MS/MS analysis", "format": "ADME, organism-based", "set-up": "dose 20 mg/kg, route oral", "settings": "in vivo", "in_short": "(§2)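 Male Sprague-Dawley knockout or age/weight-matched wild-type rats with femoral artery and vein cannulas. Crossover design: day 0 i.v. bolus 5 mg/kg sulfasalazine in water at pH 9–10, then day 3 gavage 20 mg/kg in 0.5% carboxymethyl cellulose/PBS pH 7.4. Arterial plasma was sampled to 24 h. Sulfasalazine and sulfapyridine were measured by LC-MS/MS (1–5000 ng/ml). Parameters are noncompartmental; n = 4–8, mean ± S.D.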"}, "[3]": {"test_system": "Rattus norvegicus", "assay": "AUC (infinity) in MRP2 knockout Sprague-Dawley rat treated with sulfasalazine at 20 mg/kg, po by LC-MS/MS analysis", "format": "ADME, organism-based, Plasma", "set-up": "dose 20 mg/kg, route oral, time infinity", "settings": "in vivo", "in_short": "as §2"}, "[4]": {"assay": "AUC (infinity) in MRP2-deficient Wistar rat at 20 mg/kg, po by LC-MS/MS analysis", "format": "ADME, organism-based", "set-up": "time infinity, dose 20 mg/kg, route oral", "settings": "plasma", "in_short": "(§3)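 Male Wistar wild-type or Mrp2-deficient TR⁻ rats with femoral artery and vein cannulas. Sulfasalazine was given as a 5 mg/kg i.v. bolus and as a 20 mg/kg oral dose. Arterial plasma was sampled to 24 h and analysed for parent and sulfapyridine by LC-MS/MS. Noncompartmental parameters; n = 3, mean ± S.D.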"}, "[5]": {"assay": "Tmax in wild-type Sprague-Dawley rat treated with sulfasalazine at 20 mg/kg, po by LC-MS/MS analysis", "format": "ADME, organism-based", "set-up": "dose 20 mg/kg, route oral", "settings": "in vivo", "in_short": "(§4)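 Male Sprague-Dawley knockout rats or wild-type rats matched for age and weight, with femoral artery and vein cannulas. Crossover design: sulfasalazine 5 mg/kg iv bolus (water, pH 9–10) on day 0, then 20 mg/kg oral gavage (0.5% carboxymethyl cellulose in PBS, pH 7.4) on day 3. Arterial plasma collected 0–24 h. Sulfasalazine and sulfapyridine measured by LC-MS/MS; noncompartmental parameters; mean ± S.D., n = 4 to 8.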"}, "[6]": {"assay": "Tmax in BCRP knockout Sprague-Dawley rat treated with sulfasalazine at 20 mg/kg, po by LC-MS/MS analysis", "format": "ADME, organism-based", "set-up": "dose 20 mg/kg, route oral", "settings": "in vivo", "in_short": "as §4"}, "[7]": {"test_system": "Rattus norvegicus", "assay": "Drug metabolism in BCRP knockout Sprague-Dawley rat assessed as metabolite to parent ratio treated with sulfasalazine at 20 mg/kg, po", "format": "ADME, organism-based", "set-up": "dose 20 mg/kg, route oral", "settings": "in vivo", "in_short": "as §2"}, "[8]": {"assay": "Half life in BCRP knockout Sprague-Dawley rat treated with sulfasalazine at 20 mg/kg, po by LC-MS/MS analysis", "format": "ADME, organism-based", "set-up": "dose 20 mg/kg, route oral", "settings": "in vivo", "in_short": "as §4"}, "[9]": {"assay": "AUC (infinity) in wild-type Wistar rat at 20 mg/kg, po by LC-MS/MS analysis", "format": "ADME, organism-based", "set-up": "dose 20 mg/kg, route oral, time infinity", "settings": "plasma", "in_short": "as §3"}, "[10]": {"test_system": "Rattus norvegicus", "assay": "AUC (infinity) in wild-type Sprague-Dawley rat treated with sulfasalazine at 20 mg/kg, po by LC-MS/MS analysis", "format": "ADME, organism-based, Plasma", "set-up": "time infinity, dose 20 mg/kg, route oral", "settings": "in vivo", "in_short": "as §2"}, "[11]": {"assay": "Half life in MDR1A knockout Sprague-Dawley rat treated with sulfasalazine at 20 mg/kg, po by LC-MS/MS analysis", "format": "ADME, organism-based", "set-up": "dose 20 mg/kg, route oral", "settings": "in vivo", "in_short": "as §4"}, "[12]": {"assay": "Tmax in MDR1A knockout Sprague-Dawley rat treated with sulfasalazine at 20 mg/kg, po by LC-MS/MS analysis", "format": "ADME, organism-based", "set-up": "dose 20 mg/kg, route oral", "settings": "in vivo", "in_short": "as §4"}, "[13]": {"test_system": "Rattus norvegicus", "assay": "Drug metabolism in wild-type Wistar rat assessed as metabolite to parent ratio treated with sulfasalazine at 20 mg/kg, po", "format": "ADME, organism-based", "set-up": "dose 20 mg/kg, route oral", "settings": "in vivo", "in_short": "as §3"}, "[14]": {"assay": "Cmax in MRP2-deficient Wistar rat at 20 mg/kg, po by LC-MS/MS analysis", "format": "ADME, organism-based", "set-up": "dose 20 mg/kg, route oral", "settings": "in vivo", "in_short": "as §3"}, "[15]": {"test_system": "Rattus norvegicus", "assay": "Cmax in wild-type Sprague-Dawley rat treated with sulfasalazine at 20 mg/kg, po by LC-MS/MS analysis", "format": "ADME, organism-based", "set-up": "dose 20 mg/kg, route oral", "settings": "in vivo", "in_short": "as §2"}, "[16]": {"test_system": "Rattus norvegicus", "assay": "Drug metabolism in MRP2-deficient Wistar rat assessed as metabolite to parent ratio treated with sulfasalazine at 20 mg/kg, po", "format": "ADME, organism-based", "set-up": "dose 20 mg/kg, route oral", "settings": "in vivo", "in_short": "as §3"}, "[17]": {"test_system": "Rattus norvegicus", "assay": "Drug metabolism in MRP2 knockout Sprague-Dawley rat assessed as metabolite to parent ratio treated with sulfasalazine at 20 mg/kg, po", "format": "ADME, organism-based", "set-up": "dose 20 mg/kg, route oral", "settings": "in vivo", "in_short": "as §2"}, "[18]": {"test_system": "Rattus norvegicus", "assay": "Drug metabolism in wild-type Sprague-Dawley rat assessed as metabolite to parent ratio treated with sulfasalazine at 20 mg/kg, po", "format": "ADME, organism-based", "set-up": "dose 20 mg/kg, route oral", "settings": "in vivo", "in_short": "as §2"}, "[19]": {"test_system": "Rattus norvegicus", "assay": "AUC (infinity) in MDR1A knockout Sprague-Dawley rat treated with sulfasalazine at 20 mg/kg, po by LC-MS/MS analysis", "format": "ADME, organism-based, Plasma", "set-up": "time infinity, dose 20 mg/kg, route oral", "settings": "in vivo", "in_short": "as §2"}, "[20]": {"test_system": "Rattus norvegicus", "assay": "AUC (infinity) in BCRP knockout Sprague-Dawley rat treated with sulfasalazine at 20 mg/kg, po by LC-MS/MS analysis", "format": "ADME, organism-based, Plasma", "set-up": "dose 20 mg/kg, route oral, time infinity", "settings": "in vivo", "in_short": "as §2"}, "[21]": {"assay": "Half life in MRP2 knockout Sprague-Dawley rat treated with sulfasalazine at 20 mg/kg, po by LC-MS/MS analysis", "format": "ADME, organism-based", "set-up": "dose 20 mg/kg, route oral", "settings": "in vivo", "in_short": "as §4"}, "[22]": {"assay": "Tmax in MRP2-deficient Wistar rat at 20 mg/kg, po by LC-MS/MS analysis", "format": "ADME, organism-based", "set-up": "dose 20 mg/kg, route oral", "settings": "in vivo", "in_short": "as §1"}, "[23]": {"test_system": "Rattus norvegicus", "assay": "Cmax in BCRP knockout Sprague-Dawley rat treated with sulfasalazine at 20 mg/kg, po by LC-MS/MS analysis", "format": "ADME, organism-based", "set-up": "dose 20 mg/kg, route oral", "settings": "in vivo", "in_short": "as §2"}, "[24]": {"test_system": "Rattus norvegicus", "assay": "Cmax in MRP2 knockout Sprague-Dawley rat treated with sulfasalazine at 20 mg/kg, po by LC-MS/MS analysis", "format": "ADME, organism-based", "set-up": "dose 20 mg/kg, route oral", "settings": "in vivo", "in_short": "as §2"}, "[25]": {"assay": "Cmax in wild-type Wistar rat at 20 mg/kg, po by LC-MS/MS analysis", "format": "ADME, organism-based", "set-up": "dose 20 mg/kg, route oral", "settings": "in vivo", "in_short": "as §3"}, "[26]": {"assay": "Half life in MRP2-deficient Wistar rat at 20 mg/kg, po by LC-MS/MS analysis", "format": "ADME, organism-based", "set-up": "dose 20 mg/kg, route oral", "settings": "in vivo", "in_short": "as §1"}, "[27]": {"assay": "Tmax in MRP2 knockout Sprague-Dawley rat treated with sulfasalazine at 20 mg/kg, po by LC-MS/MS analysis", "format": "ADME, organism-based", "set-up": "dose 20 mg/kg, route oral", "settings": "in vivo", "in_short": "as §4"}, "[28]": {"test_system": "Rattus norvegicus", "assay": "Drug metabolism in MDR1A knockout Sprague-Dawley rat assessed as metabolite to parent ratio treated with sulfasalazine at 20 mg/kg, po", "format": "ADME, organism-based", "set-up": "dose 20 mg/kg, route oral", "settings": "in vivo", "in_short": "as §2"}, "[29]": {"assay": "Half life in wild-type Sprague-Dawley rat treated with sulfasalazine at 20 mg/kg, po by LC-MS/MS analysis", "format": "ADME, organism-based", "set-up": "dose 20 mg/kg, route oral", "settings": "in vivo", "in_short": "as §4"}, "[30]": {"assay": "Tmax in wild-type Wistar rat at 20 mg/kg, po by LC-MS/MS analysis", "format": "ADME, organism-based", "set-up": "dose 20 mg/kg, route oral", "settings": "in vivo", "in_short": "as §1"}},
  "data": [
    {"molecule": "Nc1ccc(S(=O)(=O)Nc2ccccn2)cc1", "note": "[SULFAPYRIDINE]", "values": [
      {"measurement": "half-life", "setting": "[1]", "result": 2.3, "unit": "h"},
      {"measurement": "Cmax", "setting": "[2]", "result": 2525, "unit": "ng.Eq/ml"},
      {"measurement": "AUC", "setting": "[3]", "result": 12675, "unit": "ng.Eq.hr/ml"},
      {"measurement": "AUC(0-inf)", "setting": "[4]", "result": 15400, "unit": "ng·h/mL"},
      {"measurement": "Tmax", "setting": "[5]", "result": 5, "unit": "h"},
      {"measurement": "Tmax", "setting": "[6]", "result": 4, "unit": "h"},
      {"measurement": "Ratio", "setting": "[7]", "result": 4.6},
      {"measurement": "half-life", "setting": "[8]", "result": 1.7, "unit": "h"},
      {"measurement": "AUC(0-inf)", "setting": "[9]", "result": 29400, "unit": "ng·h/mL"},
      {"measurement": "AUC", "setting": "[10]", "result": 21992, "unit": "ng.Eq.hr/ml"},
      {"measurement": "half-life", "setting": "[11]", "result": 1.3, "unit": "h"},
      {"measurement": "Tmax", "setting": "[12]", "result": 7, "unit": "h"},
      {"measurement": "Ratio", "setting": "[13]", "result": 16},
      {"measurement": "Cmax", "setting": "[14]", "result": 3240, "unit": "ng/mL"},
      {"measurement": "Cmax", "setting": "[15]", "result": 4764, "unit": "ng.Eq/ml"},
      {"measurement": "Ratio", "setting": "[16]", "result": 34},
      {"measurement": "Ratio", "setting": "[17]", "result": 22},
      {"measurement": "Ratio", "setting": "[18]", "result": 50},
      {"measurement": "AUC", "setting": "[19]", "result": 14985, "unit": "ng.Eq.hr/ml"},
      {"measurement": "AUC", "setting": "[20]", "result": 14576, "unit": "ng.Eq.hr/ml"},
      {"measurement": "half-life", "setting": "[21]", "result": 1.6, "unit": "h"},
      {"measurement": "Tmax", "setting": "[22]", "result": 4, "unit": "h"},
      {"measurement": "Cmax", "setting": "[23]", "result": 2843, "unit": "ng.Eq/ml"},
      {"measurement": "Cmax", "setting": "[24]", "result": 2499, "unit": "ng.Eq/ml"},
      {"measurement": "Cmax", "setting": "[25]", "result": 4320, "unit": "ng/mL"},
      {"measurement": "half-life", "setting": "[26]", "result": 1.7, "unit": "h"},
      {"measurement": "Tmax", "setting": "[27]", "result": 4.4, "unit": "h"},
      {"measurement": "Ratio", "setting": "[28]", "result": 24},
      {"measurement": "half-life", "setting": "[29]", "result": 2.3, "unit": "h"},
      {"measurement": "Tmax", "setting": "[30]", "result": 4, "unit": "h"}
    ]}
  ]
}
